The sample as a whole holds a higher share of hits than the screen did.
A1 apoptosis 2: A1 inhibition read as caspase activation; MEF A1-2A-BIM cells, caspase-Glo luminescence, 3 h; percent of clofoctol response, DMSO zero; caspase activation, % (no concentration beside the values); 24,000 tested, under 10 active; AID 2465; in the data active = caspase activation above about 5.9%
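system = A1-2A-BIM-expressing MEF cells | quantity = 2500 MEF cells/well | dosing = 50 nL compound per well, pinned | schedule = overnight cell settling, then 3 h compound exposure, 37 °C | signal = luminescence from DEVD-luciferin Caspase-Glo reagent, 1:1 in 50 mM HEPES, 1 h RT | read-out = Caspase-3/7 activation, seen as rise in luminescence signal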
T cruzi HTS: inhibitors of intracellular Trypanosoma cruzi. activity score (inhibition), % at 5.01 µM. AID 651903. 4.9% of 22,000 active. intracellular Trypanosoma cruzi in host cells, plate reader; in the data active = activity score above about 55%;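 also: parasites and compound incubated about four days before reading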
INS-1E rescue: preserves ATP levels in cytokine-treated INS-1E cells; INS-1E cytokine-induced death, ATP luminescence, 48 h; normalised: neutral wells 0, positive control 100; protection from cytokine-induced ATP loss, % at 10 µM; 0.1% of 20,000 active;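 active = mean replicate protection from cytokine-induced ATP loss at least 50% and at least 75% of replicates each reaching 50%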
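Assay system: INS-1E rat cells / Quantity: 8000 cells per well / Medium: RPMI without phenol red, 5% FBS / Probe or stimulus: three-cytokine cocktail (IFN-γ, TNF-α, IL-1β) / Dosing: one compound concentration, pin transfer / Timing: 48 h co-treatment, 10 min post-lysis read / Technique: CellTiter-Glo luminescence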
Numbers stand for hits; – = inactive; ? = inconclusive; · = not tested or not shown.

SMILES	A1 apoptosis 2	T cruzi HTS	INS-1E rescue
COc1cc(/C=N/NC(=O)c2ccccn2)c(Br)cc1O	–	–	–
C[C@@H]1CN([C@H](C)CO)C(=O)Cc2cc(NC(=O)Nc3ccc(F)cc3)ccc2O[C@@H]1CN(C)Cc1ccc(C(F)(F)F)cc1	–	60	–
COC(=O)CCCCCCC(=O)N/N=C/c1cc(OC)ccc1Br	·	–	–
C[C@@H]1CN([C@@H](C)CO)C(=O)c2cccc(NC(=O)c3nc4ccccc4s3)c2O[C@H]1CN(C)Cc1ccc2c(c1)OCO2	–	61	–
C[C@H]1CN([C@@H](C)CO)C(=O)c2cccc(NC(=O)Nc3ccc(F)cc3)c2O[C@@H]1CN(C)Cc1ccc(-c2ccccc2)cc1	–	–	–
C[C@H]1CN([C@@H](C)CO)C(=O)c2cccc(NC(=O)c3cnccn3)c2O[C@H]1CN(C)CC1CCCCC1	·	–	–
C[C@H]1CN([C@@H](C)CO)C(=O)c2cccc(NC(=O)Nc3ccc(C(F)(F)F)cc3)c2O[C@H]1CN(C)Cc1ccc(C(F)(F)F)cc1	·	63	–
COc1ccc(S(=O)(=O)Nc2ccc3c(c2)CC(=O)N([C@H](C)CO)C[C@H](C)[C@H](CN(C)S(=O)(=O)c2ccc(Cl)cc2)O3)cc1	–	–	–
C[C@H](CO)N1C[C@H](C)[C@H](CN(C)Cc2ccc(Cl)c(Cl)c2)Oc2ccc(NC(=O)Nc3cccc4ccccc34)cc2CC1=O	–	68.5	–
C[C@H]1CCCCO[C@@H](CN(C)CC2CCCCC2)[C@@H](C)CN([C@@H](C)CO)C(=O)c2cc(NC(=O)Nc3ccc(C(F)(F)F)cc3)ccc2O1	–	·	·
C[C@@H]1CN([C@H](C)CO)C(=O)Cc2cc(NC(=O)Nc3cccc4ccccc34)ccc2O[C@@H]1CN(C)Cc1ccc(Cl)c(Cl)c1	·	68.1	–
C[C@@H]1CN([C@H](C)CO)C(=O)c2cccc(NC(=O)C3CC3)c2O[C@@H]1CN(C)Cc1ccc(C(F)(F)F)cc1	·	–	–
Cc1noc(C)c1S(=O)(=O)Nc1ccc2c(c1)CC(=O)N([C@H](C)CO)C[C@H](C)[C@@H](CN(C)Cc1ccc(C(=O)Nc3ccccc3N)cc1)O2	–	·	·
C[C@H]1CN([C@@H](C)CO)C(=O)c2cc(NC(=O)Nc3cccc4ccccc34)ccc2O[C@@H]1CN(C)Cc1ccc(Cl)c(Cl)c1	–	65.1	–
COc1ccc(S(=O)(=O)Nc2ccc3c(c2)C(=O)N([C@H](C)CO)C[C@H](C)[C@@H](CN(C)S(=O)(=O)c2c(C)noc2C)OCCCC[C@H](C)O3)cc1	–	·	·
C[C@H]1CCCCO[C@H](CN(C)C(=O)Nc2ccc(C(F)(F)F)cc2)[C@@H](C)CN([C@@H](C)CO)C(=O)c2cc(NC(=O)Nc3ccccc3)ccc2O1	–	·	·
C[C@H](CO)N1C[C@H](C)[C@H](CN(C)CC2CCCCC2)Oc2ccc(NC(=O)Nc3ccc(C(F)(F)F)cc3)cc2C1=O	–	62	–
Cc1noc(C)c1S(=O)(=O)Nc1ccc2c(c1)CC(=O)N([C@H](C)CO)C[C@@H](C)[C@H](CN(C)Cc1ccc(C(=O)Nc3ccccc3N)cc1)O2	–	–	–
O=C(C1=C[C@H](c2coc3ccccc3c2=O)C[C@H](OCCCCO)O1)N1CCCCCCC1	–	·	·
C[C@@H]1CCCCO[C@@H](CN(C)S(=O)(=O)c2ccc(Cl)cc2)[C@@H](C)CN([C@H](C)CO)C(=O)c2cc(NC(=O)Nc3ccc(C(F)(F)F)cc3)ccc2O1	·	–	–
O=C(CCCCCC(=O)N/N=C/c1ccc(O)c2ccccc12)NO	–	–	57
COc1ccc(S(=O)(=O)N(C)C[C@H]2Oc3c(NC(=O)c4nc5ccccc5s4)cccc3C(=O)N([C@@H](C)CO)C[C@H]2C)cc1	·	–	–
C[C@@H]1CN([C@H](C)CO)C(=O)Cc2cc(NC(=O)Nc3ccc(F)cc3)ccc2O[C@H]1CN(C)Cc1ccc(Oc2ccccc2)cc1	·	?	–
C[C@H]1CN([C@@H](C)CO)C(=O)Cc2cc(NS(=O)(=O)c3ccccc3)ccc2O[C@H]1CN(C)Cc1ccc(Cl)c(Cl)c1	–	–	–
COC(=O)c1c(CC[C@@H](CO)NC(=O)N[C@H](Cc2ccccc2)Cn2cc(-c3ccccn3)nn2)oc(C(C)=O)c1C(=O)OC	–	·	·
SMILES	A1 apoptosis 2	T cruzi HTS	INS-1E rescue
C[C@@H]1CN([C@H](C)CO)C(=O)c2cccc(NC(=O)CCCCCC(=O)Nc3ccccc3N)c2O[C@@H]1CN(C)CC1CC1	–	–	–
C[C@@H]1CN([C@H](C)CO)C(=O)c2cc(NS(=O)(=O)c3ccc(F)cc3)ccc2O[C@H]1CN(C)Cc1ccc(Cl)c(Cl)c1	·	–	–
C[C@@H]1CN([C@@H](C)CO)C(=O)c2cccc(NC(=O)Nc3ccc(C(F)(F)F)cc3)c2O[C@H]1CN(C)S(=O)(=O)c1ccc(F)cc1	–	–	–
C[C@H]1CCCCO[C@@H](CN(C)C(=O)Nc2ccc3c(c2)OCO3)[C@@H](C)CN([C@@H](C)CO)C(=O)c2cc(NS(=O)(=O)c3cccs3)ccc2O1	–	·	·
CNC[C@@H]1Oc2ncc(-c3cc4ccccc4o3)cc2C(=O)N([C@H](C)CO)C[C@@H]1C	–	78.7	·
C[C@H](CO)N1C[C@H](C)[C@@H](CN(C)Cc2ccc3c(c2)OCO3)Oc2ccc(NC(=O)Cc3ccccc3)cc2CC1=O	–	·	·
C[C@@H]1CCCCO[C@H](CN(C)S(=O)(=O)c2ccc(Cl)cc2)[C@@H](C)CN([C@H](C)CO)C(=O)c2cc(NC(=O)Nc3ccc(C(F)(F)F)cc3)ccc2O1	–	71	–
C[C@H](CO)N1C[C@H](C)[C@@H](CN(C)Cc2ccc(Cl)c(Cl)c2)Oc2ccc(NS(=O)(=O)c3ccc(Cl)cc3)cc2C1=O	·	64	–
COC(=O)CCCCCCC(=O)N/N=C/c1ccc([N+](=O)[O-])c(O)c1	–	–	–
Cc1noc(C)c1NC(=O)N(C)C[C@H]1Oc2ccc(NS(=O)(=O)c3ccc(F)cc3)cc2CC(=O)N([C@H](C)CO)C[C@H]1C	·	–	–
COc1ccc(S(=O)(=O)N(C)C[C@@H]2Oc3ncc(-c4cccc(C(F)(F)F)c4)cc3C(=O)N([C@H](C)CO)C[C@@H]2C)cc1	–	–	·
C[C@@H]1CN([C@@H](C)CO)C(=O)c2cccc(NC(=O)NC3CCCCC3)c2O[C@@H]1CN(C)Cc1ccc(Cl)c(Cl)c1	–	–	–
Cc1noc(C)c1S(=O)(=O)Nc1cccc2c1O[C@H](CN(C)S(=O)(=O)c1ccccc1)[C@H](C)CN([C@H](C)CO)C2=O	·	65	–
C[C@@H]1CN([C@H](C)CO)C(=O)c2cccc(NC(=O)c3ccc(-c4nccs4)cc3)c2O[C@H]1CN(C)Cc1ccc(-c2ccccc2)cc1	·	–	–
COc1ccc(S(=O)(=O)Nc2ccc3c(c2)CC(=O)N([C@H](C)CO)C[C@@H](C)[C@@H](CN(C)S(=O)(=O)c2ccc(OC)cc2)O3)cc1	–	67	–
Cc1ccc(S(=O)(=O)N(C)C[C@H]2OCCCC[C@H](C)Oc3ccc(NS(C)(=O)=O)cc3C(=O)N([C@H](C)CO)C[C@@H]2C)cc1	–	·	·
